Test results published in ChEMBL document CHEMBL1142708, “Synthesis, characterization, and comparative in vitro cytotoxicity studies of platinum(II), palladium(II), and gold(III) methylsarcosinedithiocarbamate complexes” (J Med Chem, 2005).

What was measured:
[1] = system: HL-60; assay: Concentration of the compound required to inhibit cell growth by 50% towards human HL60 tumor cell lines by the trypan blue dye exclusion test after 72 h; assay type: functional, cell-based
Procedure, shortened: (§1)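 Cells were seeded in IMDM with 10% heat-inactivated FCS, penicillin/streptomycin and L-glutamine at 37 °C under 5% CO2, at 5.0 × 10^4 cells·mL-1 for HeLa and 2.0 × 10^5 cells·mL-1 for HL60. Compounds were taken from DMSO stocks into IMDM (final DMSO 0.1%). After 72 h, cells were stained for 2 min with 0.25% trypan blue plus 5% FCS, and viable cells were counted by phase-contrast microscopy. IC50 was taken as 50% growth inhibition versus control.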

[2] = system: HeLa; assay: Concentration of the compound required to inhibit cell growth by 50% towards human HeLa tumor cell lines by the trypan blue dye exclusion test after 72 h; assay type: functional, cell-based; procedure, shortened: as §1

IC50 [1]	IC50 [2]	Substance
1.7 µM	1.2 µM	CISPLATIN
> 15 µM	> 15 µM	[Pd(MSDTM)Br2]
> 15 µM	> 15 µM	[Pt(MSDT)Cl]n
0.9 µM	1.7 µM	[Au(MSDT)Cl2]
0.8 µM	1.8 µM	[Au(MSDT)Br2]
> 15 µM	> 15 µM	[Pt(MSDT)Br]n
3.7 µM	5 µM	[Pd(MSDT)Br]n
> 15 µM	> 15 µM	[Pt(MSDTM)Br2]
3.8 µM	6 µM	[Pd(MSDT)Cl]n
